Laboratory results published in PMC4310626 (Biochemistry, 2014).
Where two headings read alike, the source gives them in different places.

How the values were obtained:
[1] = target: T1, E. coli NDH-1 wild-type (Escherichia coli, UniProt P0AFD4+P33599); experiment: Inhibition of dNADH oxidase activity in membrane vesicles, wild-type; type: biochemical
Summary of the method: (§1)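 Inverted membrane vesicles came from chromosomal NuoD-segment mutant or wild-type E. coli, grown overnight at 37 °C in Terrific Broth and disrupted by sonication and French press. The assay used 80 μg protein/mL in 10 mM potassium phosphate (pH 7.0) with 1 mM EDTA, no KCN and no added acceptor, at 30 °C. After 1 min preincubation with test compound, 150 μM dNADH was added. A340 was followed (ε 6.22 mM⁻¹ cm⁻¹), and IC50 was taken as the concentration giving 50% inhibition.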

[2] = target: E. coli NDH-1 NuoD mutant H224R (Escherichia coli, UniProt P0AFD4+P33599, H224R); experiment: Inhibition of dNADH oxidase activity, NuoD mutant H224R; type: biochemical; settings: read-out: app IC50, 50% inhibition of the dNADH oxidase activity
[3] = target: E. coli NDH-1 NuoD mutant G225A (Escherichia coli, UniProt P0AFD4+P33599, G225A); experiment: Inhibition of dNADH oxidase activity, NuoD mutant G225A; type: biochemical
Summary of the method: as §1

[4] = target: E. coli NDH-1 NuoD mutant Y273F (Escherichia coli, UniProt P0AFD4+P33599, Y273F); experiment: Inhibition of dNADH oxidase activity, NuoD mutant Y273F; type: biochemical
Sequence of E. coli NDH-1 NuoD mutant Y273F (P33599 whole entry Y273F): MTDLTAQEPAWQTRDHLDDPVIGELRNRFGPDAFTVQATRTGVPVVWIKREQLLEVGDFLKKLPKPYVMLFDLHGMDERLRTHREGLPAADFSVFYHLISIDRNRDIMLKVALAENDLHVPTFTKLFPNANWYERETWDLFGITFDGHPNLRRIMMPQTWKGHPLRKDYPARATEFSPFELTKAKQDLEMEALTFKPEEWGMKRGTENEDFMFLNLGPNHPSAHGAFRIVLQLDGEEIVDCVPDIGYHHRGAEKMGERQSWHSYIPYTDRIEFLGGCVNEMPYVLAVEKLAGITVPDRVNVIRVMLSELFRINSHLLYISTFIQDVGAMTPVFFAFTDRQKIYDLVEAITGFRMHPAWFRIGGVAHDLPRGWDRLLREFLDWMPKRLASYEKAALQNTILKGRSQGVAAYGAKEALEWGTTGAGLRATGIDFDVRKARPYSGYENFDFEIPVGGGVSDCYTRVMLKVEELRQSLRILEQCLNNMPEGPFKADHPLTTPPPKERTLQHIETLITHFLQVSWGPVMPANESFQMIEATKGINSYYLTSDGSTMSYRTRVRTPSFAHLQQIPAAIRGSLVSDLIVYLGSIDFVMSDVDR
Sequence of E. coli NDH-1 NuoD mutant Y273F (P0AFD4 whole entry): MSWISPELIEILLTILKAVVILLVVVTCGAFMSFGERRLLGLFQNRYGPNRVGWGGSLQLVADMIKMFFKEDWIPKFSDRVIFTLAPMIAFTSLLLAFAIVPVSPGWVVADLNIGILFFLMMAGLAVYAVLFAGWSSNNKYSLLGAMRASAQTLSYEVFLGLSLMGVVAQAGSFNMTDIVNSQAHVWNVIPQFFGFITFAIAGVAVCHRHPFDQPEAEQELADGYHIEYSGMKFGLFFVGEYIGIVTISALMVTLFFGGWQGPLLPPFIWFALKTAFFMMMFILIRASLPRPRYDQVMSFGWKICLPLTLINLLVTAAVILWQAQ
Sequence of E. coli NDH-1 NuoD mutant Y273F (P0AFC7 whole entry partner): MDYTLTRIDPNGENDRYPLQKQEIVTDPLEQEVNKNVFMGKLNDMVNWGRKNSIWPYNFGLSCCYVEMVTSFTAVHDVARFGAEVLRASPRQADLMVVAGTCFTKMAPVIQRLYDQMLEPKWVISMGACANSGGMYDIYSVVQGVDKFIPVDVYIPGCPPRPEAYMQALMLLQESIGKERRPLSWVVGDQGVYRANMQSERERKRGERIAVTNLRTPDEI
Summary of the method: as §1

[5] = target: E. coli NDH-1 NuoD mutant H315R (Escherichia coli, UniProt P0AFD4+P33599, H315R); experiment: Inhibition of dNADH oxidase activity, NuoD mutant H315R; type: biochemical
Sequence of E. coli NDH-1 NuoD mutant H315R (P33599 whole entry H315R): as the sequence (P33599 whole entry Y273F) above, with F273Y, H315R counted along it
Sequence of E. coli NDH-1 NuoD mutant H315R (P0AFD4 whole entry): as the sequence (P0AFD4 whole entry) above
Sequence of E. coli NDH-1 NuoD mutant H315R (P0AFC7 whole entry partner): as the sequence (P0AFC7 whole entry partner) above
Summary of the method: as §1

[6] = target: E. coli NDH-1 NuoD mutant D325A (Escherichia coli, UniProt P0AFD4+P33599, D325A); experiment: Inhibition of dNADH oxidase activity, NuoD mutant D325A; type: biochemical
Sequence of E. coli NDH-1 NuoD mutant D325A (P33599 whole entry D325A): as the sequence (P33599 whole entry Y273F) above, with F273Y, D325A counted along it
Sequence of E. coli NDH-1 NuoD mutant D325A (P0AFD4 whole entry): as the sequence (P0AFD4 whole entry) above
Sequence of E. coli NDH-1 NuoD mutant D325A (P0AFC7 whole entry partner): as the sequence (P0AFC7 whole entry partner) above
Summary of the method: as §1

[7] = target: E. coli NDH-1 NuoH mutant E36D (Escherichia coli, UniProt P0AFC7+P0AFD4+P33599, E36D); experiment: Inhibition of dNADH oxidase activity, NuoH mutant E36D; type: biochemical
[8] = target: E. coli NDH-1 NuoH mutant D63E (Escherichia coli, UniProt P0AFC7+P0AFD4+P33599, D63E); experiment: Inhibition of dNADH oxidase activity, NuoH mutant D63E; type: biochemical
[9] = target: E. coli NDH-1, other NuoD mutants (Escherichia coli, UniProt P0AFD4+P33599); experiment: Inhibition of dNADH oxidase activity, other NuoD mutants; type: biochemical; settings: read-out: IC50 values; all other NuoD mutants (other than G225A, Y273F)
Summary of the method: as §1

[10] = target: E. coli NDH-1 NuoD mutant R228A (Escherichia coli, UniProt P0AFD4+P33599, R228A); experiment: Inhibition of dNADH oxidase activity, NuoD mutant R228A; type: biochemical; settings: app IC50, 50% inhibition of the dNADH oxidase activity
Summary of the method: as §1

[11] = target: E. coli NDH-1 NuoD mutant R228K (Escherichia coli, UniProt P0AFD4+P33599, R228K); experiment: Inhibition of dNADH oxidase activity, NuoD mutant R228K; type: biochemical; settings: app IC50, 50% inhibition of the dNADH oxidase activity
Summary of the method: as §1

[12] = target: E. coli NDH-1 NuoD mutant G235A (Escherichia coli, UniProt P0AFD4+P33599, G235A); experiment: Inhibition of dNADH oxidase activity, NuoD mutant G235A; type: biochemical
Summary of the method: as §1

[13] = target: E. coli NDH-1 NuoD mutant G235V (Escherichia coli, UniProt P0AFD4+P33599, G235V); experiment: Inhibition of dNADH oxidase activity, NuoD mutant G235V; type: biochemical
Summary of the method: as §1

[14] = target: E. coli NDH-1 NuoD mutant E236A (Escherichia coli, UniProt P0AFD4+P33599, E236A); experiment: Inhibition of dNADH oxidase activity, NuoD mutant E236A; type: biochemical
Summary of the method: as §1

[15] = target: E. coli NDH-1 NuoD mutant E236D (Escherichia coli, UniProt P0AFD4+P33599, E236D); experiment: Inhibition of dNADH oxidase activity, NuoD mutant E236D; type: biochemical
Summary of the method: as §1

[16] = target: E. coli NDH-1 NuoD mutant G251A (Escherichia coli, UniProt P0AFD4+P33599, G251A); experiment: Inhibition of dNADH oxidase activity, NuoD mutant G251A; type: biochemical
Summary of the method: as §1

[17] = target: E. coli NDH-1 NuoD mutant G251V (Escherichia coli, UniProt P0AFD4+P33599, G251V); experiment: Inhibition of dNADH oxidase activity, NuoD mutant G251V; type: biochemical; settings: app IC50, 50% inhibition of the dNADH oxidase activity
Summary of the method: as §1

[18] = target: E. coli NDH-1 NuoD mutant R270K (Escherichia coli, UniProt P0AFD4+P33599, R270K); experiment: Inhibition of dNADH oxidase activity, NuoD mutant R270K; type: biochemical; settings: app IC50, 50% inhibition of the dNADH oxidase activity
Summary of the method: as §1

[19] = target: E. coli NDH-1 NuoD mutant R298A (Escherichia coli, UniProt P0AFD4+P33599, R298A); experiment: Inhibition of dNADH oxidase activity, NuoD mutant R298A; type: biochemical; settings: app IC50, 50% inhibition of the dNADH oxidase activity
Summary of the method: as §1

[20] = target: E. coli NDH-1 NuoD mutant R298K (Escherichia coli, UniProt P0AFD4+P33599, R298K); experiment: Inhibition of dNADH oxidase activity, NuoD mutant R298K; type: biochemical
Summary of the method: as §1

[21] = target: E. coli NDH-1 NuoD mutant E308D (Escherichia coli, UniProt P0AFD4+P33599, E308D); experiment: Inhibition of dNADH oxidase activity, NuoD mutant E308D; type: biochemical; settings: app IC50, 50% inhibition of the dNADH oxidase activity
Summary of the method: as §1

[22] = target: E. coli NDH-1 NuoD mutant R311K (Escherichia coli, UniProt P0AFD4+P33599, R311K); experiment: Inhibition of dNADH oxidase activity, NuoD mutant R311K; type: biochemical
Summary of the method: as §1

[23] = target: E. coli NDH-1 NuoD mutant H315A (Escherichia coli, UniProt P0AFD4+P33599, H315A); experiment: Inhibition of dNADH oxidase activity, NuoD mutant H315A; type: biochemical
Summary of the method: as §1

[24] = target: E. coli NDH-1 NuoD mutant D325E (Escherichia coli, UniProt P0AFD4+P33599, D325E); experiment: Inhibition of dNADH oxidase activity, NuoD mutant D325E; type: biochemical
Summary of the method: as §1

[25] = target: E. coli NDH-1 NuoD mutant H355A (Escherichia coli, UniProt P0AFD4+P33599, H355A); experiment: Inhibition of dNADH oxidase activity, NuoD mutant H355A; type: biochemical
Summary of the method: as §1

[26] = target: E. coli NDH-1 NuoH mutant Q44A (Escherichia coli, UniProt P0AFC7+P0AFD4+P33599, Q44A); experiment: Inhibition of dNADH oxidase activity, NuoH mutant Q44A; type: biochemical
[27] = target: E. coli NDH-1 NuoH mutant P49A (Escherichia coli, UniProt P0AFC7+P0AFD4+P33599, P49A); experiment: Inhibition of dNADH oxidase activity, NuoH mutant P49A; type: biochemical
[28] = target: E. coli NDH-1 NuoH mutant E71A (Escherichia coli, UniProt P0AFC7+P0AFD4+P33599, E71A); experiment: Inhibition of dNADH oxidase activity, NuoH mutant E71A; type: biochemical; settings: app IC50, 50% inhibition of the dNADH oxidase activity
[29] = target: E. coli NDH-1 NuoH mutant E157K (Escherichia coli, UniProt P0AFC7+P0AFD4+P33599, E157K); experiment: Inhibition of dNADH oxidase activity, NuoH mutant E157K; type: biochemical
[30] = target: E. coli NDH-1 NuoH mutant E216A (Escherichia coli, UniProt P0AFC7+P0AFD4+P33599, E216A); experiment: Inhibition of dNADH oxidase activity, NuoH mutant E216A; type: biochemical
[31] = target: E. coli NDH-1 NuoH mutant K303A (Escherichia coli, UniProt P0AFC7+P0AFD4+P33599, K303A); experiment: Inhibition of dNADH oxidase activity, NuoH mutant K303A; type: biochemical
[32] = target: T1, E. coli NDH-1 wild-type; settings: read-out: IC50 value, ref [16],[55]; cited from earlier work

T1 sequence (P33599 whole entry): as the sequence (P33599 whole entry Y273F) above, with F273Y counted along it
T1 sequence (P0AFD4 whole entry): as the sequence (P0AFD4 whole entry) above
T1 sequence (P0AFC7 whole entry partner): as the sequence (P0AFC7 whole entry partner) above

With `[N-]=[N+]=Nc1ccc2ncnc(NCCc3ccc(I)cc3)c2c1` [AzQ, 6-azido-4-(4-iodophenetylamino) quinazoline] the IC50 ([1]; read-out: app IC50, 50% inhibition of the dNADH oxidase activity, WT, NuoD series (Table 3)) was 1080 nM, the IC50 ([1]; read-out: app IC50, 50% inhibition of the dNADH oxidase activity, WT, NuoH series (Table 4)) was 1080 nM and the IC50 [2] was 1130 nM. The “increase in the IC50 value” ([3]; NuoD mutant G225A versus wild-type) was about 3 fold, the “increase in the IC50 value” ([4]; NuoD mutant Y273F versus wild-type) was about 2.5 fold and the IC50 ([4]; read-out: app IC50, 50% inhibition of the dNADH oxidase activity, NuoD mutant Y273F) was 2530 nM. The IC50 ([5]; read-out: app IC50, 50% inhibition of the dNADH oxidase activity, NuoD mutant H315R) was 903 nM, the IC50 ([6]; read-out: app IC50, 50% inhibition of the dNADH oxidase activity, NuoD mutant D325A) was 1140 nM and the “decrease in the IC50 value” ([7]; NuoH mutant E36D versus wild-type) was 3–4 fold. The “decrease in the IC50 value” ([8]; NuoH mutant D63E versus wild-type) was 3–4 fold and the IC50 [9] was 1000 nM.
`CCCCCCCCCCCC[C@H](O)[C@H]1CC[C@H]([C@H]2CC[C@H]([C@H](O)CCCCCCCC[C@@H](O)CC3=C[C@H](C)OC3=O)O2)O1` [squamotacin] showed an IC50 [1] of 10 nM, an IC50 [3] of 5 nM and an IC50 [10] of 2 nM. It also gave an IC50 [11] of 3 nM, an IC50 [12] of 4 nM and an IC50 [13] of 6 nM. It also gave an IC50 [14] of 5 nM, an IC50 [15] of 7 nM and an IC50 [16] of 4 nM. It also gave an IC50 [17] of 2 nM, an IC50 [18] of 2 nM and an IC50 [4] of 9 nM. The IC50 [19] was 2 nM, the IC50 [20] was 4 nM and the IC50 [21] was 2 nM. The IC50 [22] was 4 nM, the IC50 [23] was 10 nM and the IC50 [5] was 4 nM. The IC50 [6] was 11 nM, the IC50 [24] was 5 nM and the IC50 [25] was 5 nM. For the same molecule, the IC50 ([7]; app IC50, 50% inhibition of the dNADH oxidase activity, NuoH mutant E36D) was 3 nM, the IC50 [26] was 5 nM and the IC50 [27] was 5 nM. For the same molecule, the IC50 ([8]; app IC50, 50% inhibition of the dNADH oxidase activity, NuoH mutant D63E) was 4 nM, the IC50 [28] was 3 nM and the IC50 [29] was 6 nM. The IC50 [30] was 8 nM, the IC50 [31] was 10 nM and the IC50 [32] was 2 to 10 nM.
